# Screens deposited in PubChem by several laboratories.
# Granule exo inh: LAMP-1 surface exposure blockers, TALL-104 cells – cell-based, flow cytometry, MLPCN library, primary screen; TALL-104 LAMP-1 surface exposure; cells stimulated with thapsigargin and PMA; inhibition, % at 10 µM; AID 651702, 2012; actives 0.66% (n = 360,000);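 active means inhibition above about 55%, limit read from the data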
# MPTP block: mitochondrial permeability transition pore inhibitors, primary screen, biochemical, isolated mouse mitochondria, absorbance; Ca2+ swelling absorbance, 30 min; actives 1.4% (n = 360,000); inhibition, % at 10 µM;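 active means inhibition of 50% or more, scaled per plate between neutral and stimulator controls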
# Apaf-1 inh: inhibitors of human Apaf-1 apoptosome, primary screen, biochemical, DEVD-Rh110 fluorescence, uHTS. inhibition, % at 20 µM. AID 489030, 2010. reconstituted apoptosome caspase-3 activity. actives 0.71% (n = 330,000). Apoptotic protease-activating factor 1 (Homo sapiens), O14727; active means inhibition of at least 40% at 20 µM
#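 System: Apoptosome proteins | Medium: Hepes pH 7.5 with detergent and BSA | Also added: Cytochrome c trigger plus (Z-DEVD)2-Rh110 caspase-3 substrate | Incubation: 30 min compound preincubation, 50 min activation, room temperature | Detection: Rhodamine 110 fluorescence at Ex 480/Em 540 nm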
# beta cell repl: inducers of MIN6 beta-cell proliferation, primary screen, ATP luminescence, uHTS; MIN6 cells proliferation, ATPlite luminescence, 48 h; cells starved in 0.2% serum; 100% = growth in 10% serum; proliferation, % at 10 µM; actives 0.29% (n = 330,000);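 active means compounds whose signal lies at least 3.5 SD above the mean of all wells on their plate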
# UBC13 polyUb: UBC13 polyubiquitin chain formation inhibitors, primary screen, biochemical, TR-FRET, uHTS. Ubiquitin-conjugating enzyme E2 N (Homo sapiens), P61088. inhibition, % at 20 µM. actives 0.47% (n = 330,000). AID 485273, 2010; in the data active means inhibition above about 45%, passing the limit was not always enough
# Target sequence (P61088 whole entry, looked up): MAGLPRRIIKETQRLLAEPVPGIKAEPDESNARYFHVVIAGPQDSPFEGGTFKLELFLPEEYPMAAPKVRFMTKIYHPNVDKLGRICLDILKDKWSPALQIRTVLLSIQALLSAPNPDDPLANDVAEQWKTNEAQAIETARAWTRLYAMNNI
# iPSC survival up: enhancers of single-cell hiPSC survival, primary screen, ATPlite luminescence. AID 602274, 2012. survival enhancement, % at 20 µM. actives 0.044% (n = 360,000). 100% = ROCK inhibitor wells, 0% = DMSO; in the data active means survival enhancement above about 18%;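 further: cells exposed to compounds for 16 hours before the ATP read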
# Rh123 counter: fluorescence retest of MPTP screen hits in isolated mitochondria, single concentration; inhibition, % at 10 µM; actives 78% (n = 5,000); AID 624504, 2012; shares compounds with MPTP block; membrane potential, Rhodamine 123 fluorescence; in the data active means inhibition above about 22%
# MPTP abs DR: mitochondrial permeability transition pore inhibitors, dose response, biochemical, absorbance, uHTS hits | shares compounds with MPTP block | isolated mitochondria swelling | IC50, µM | actives 58% (n = 780); in the data active means IC50 below about 20 µM
# MPTP cs DR: fluorescent counter-screen in isolated mitochondria, dose response, counter-screen for MPTP inhibitor project, biochemical, fluorescence, uHTS hits. actives 49% (n = 780). shares compounds with MPTP block. isolated mitochondria counterscreen, fluorescence read-out. IC50, µM. AID 651564, 2012; in the data active means IC50 below about 80 µM
# Numbers stand for hits; n = inactive; x = no result given. An excerpt weighted towards active compounds, which were near 3% of everything screened.
SMILES,Granule exo inh,MPTP block,Apaf-1 inh,beta cell repl,UBC13 polyUb,iPSC survival up,Rh123 counter,others
COc1cccc(CN2CC(C(=O)NCCOc3cccnc3)CCC2=O)c1 (stereo not drawn),n,n,n,n,n,n,x,
Cc1ccc2[nH]c(C(=O)N/N=C/c3ccc([N+](=O)[O-])cc3)c(C)c2c1,n,51,n,n,n,n,74,
CCN(CC)S(=O)(=O)c1cccc(NC(=O)COC(=O)/C=C/c2ccco2)c1,n,n,n,n,n,n,x,
CCC(C)c1ccccc1NC(=O)c1cc2cccc([N+](=O)[O-])c2[nH]1 (stereo not drawn),n,61.2,n,n,n,n,66.3,
c1ccc(-c2ccc(OCCCNC3CCCC3)cc2)cc1,n,88,n,n,n,n,n,MPTP abs DR=5.2;MPTP cs DR=46
CSc1cccc(NC(=S)N2CCCN(Cc3ccccc3F)C2)c1,n,69,n,n,n,n,81,
O=C1C=C(c2c(O)ccc3ccccc23)c2ccccc2C1=O,104,65,x,x,x,n,50,
CCCCn1c(SCC(=O)c2ccccc2)nc2ccsc2c1=O,n,64,n,n,n,n,n,MPTP abs DR=n;MPTP cs DR=n
O=C(Nc1ccncc1)Nc1ccc(F)c(Cl)c1,n,92,n,n,n,n,107,
C/C(=N\NC(=S)NCC(C)(C)C)c1cc(F)cc(F)c1O,n,85,n,n,n,n,73,
CSc1ncccc1C(=O)NC1CCCc2c1cnn2-c1ccc(C)c(C)c1 (stereo not drawn),n,n,n,n,n,n,x,
Cc1ccc2nc(/C(C#N)=C\c3ccc(Oc4ccc(C(F)(F)F)cc4[N+](=O)[O-])cc3)[nH]c2c1,n,99,n,n,n,n,59,
Cc1ccc(-c2ccc(=O)n(CC(=O)NCC3COCCO3)n2)cc1 (stereo not drawn),n,n,n,n,n,n,x,
N#C/C(C(N)=O)=c1/ccc2c(c1)N1C3=C(CCCC3)CC3CCCCC31N=2 (stereo not drawn),x,x,n,n,n,x,x,
COc1ccc(CNC(=O)c2cc3c(C)nc4ccccc4c3o2)c(OC)c1,n,73,n,n,n,n,96,
O=C(C1CCC1)N1CCc2cc(S(=O)(=O)Nc3ccc4c(c3)OCCO4)ccc21,n,65.3,n,n,n,n,81.3,
COc1cccc(OCC(O)CN2CCC(Cc3ccccc3)CC2)c1 (stereo not drawn),n,56.2,n,n,n,n,n,MPTP abs DR=19.3;MPTP cs DR=61.8
COc1cc(C)nc(NCc2ccccc2)n1,n,n,n,n,n,n,x,
N=c1n(CCN2CCCCC2)c2ccccc2n1CC(O)COc1ccccc1 (stereo not drawn),n,98,n,n,n,n,n,MPTP abs DR=18;MPTP cs DR=68
NC(=S)N=Nc1c(O)[nH]c2c(Cl)cc(Cl)cc12,n,n,x,x,x,n,x,
CCC(C)NS(=O)(=O)c1ccc(S(=O)(=O)N2CC=C(c3ccc(F)cc3)CC2)cc1 (stereo not drawn),n,65.5,n,n,n,n,55.7,
Oc1ccccc1/C=N/NC(=S)NC1CC2CC1C1C=CCC21 (stereo not drawn),n,59,n,n,n,n,54,
CC(C)(C)OC(=O)N1CCC[C@H]1C(=O)NCc1ccc(F)cc1F,n,n,x,x,x,n,x,
CN(c1ccccc1)S(=O)(=O)c1cc(C(=O)NCc2ccco2)ccc1Cl,n,n,x,x,x,n,x,
COC1=C(Nc2ccc(O)cc2)C(=O)c2ccccc2C1=O,n,n,n,n,n,n,x,
SMILES,Granule exo inh,MPTP block,Apaf-1 inh,beta cell repl,UBC13 polyUb,iPSC survival up,Rh123 counter,others
CCCN1C(C)C(C(=O)OCC)=CN(Cc2cccc(I)c2)S1(=O)=O (stereo not drawn),n,n,n,x,x,n,x,
Cc1ccc(/C=N/NC(=O)c2ccccc2OCc2ccc(F)cc2)o1,n,n,n,n,n,n,x,
CCNC(=O)C1(C)CCCN(C(=O)c2sccc2C)C1 (stereo not drawn),n,n,x,x,x,n,x,
COC(=O)c1c(C)oc2ccc(N(C(=O)c3ccncc3)S(=O)(=O)c3ccc(C)cc3C)cc12,n,62.3,n,n,n,n,28.7,
Cn1cccc1C(=O)NCc1ccccn1,n,n,n,n,n,n,x,
COc1ccc(C2=NO[C@@H]3C(=O)N(c4ccc5c(c4)OCCO5)C(=O)[C@H]23)cc1OC,n,n,n,n,n,n,x,
O=c1cc(CO)oc(C(Nc2ccccn2)c2ccc(C(F)(F)F)cc2)c1O (stereo not drawn),n,68,n,n,n,n,n,MPTP abs DR=11;MPTP cs DR=n
COc1ccc(Nc2nc(C)nc3c2oc2ccccc23)c(OC)c1,n,n,n,n,n,n,x,
CCCn1c(SCC(=O)Nc2nnc(C(C)C)s2)nc2c1c(=O)n(C)c(=O)n2C,n,n,n,n,n,n,x,
Cc1ccc(C)c(S(=O)(=O)Nc2ccccc2C(=O)Nc2cc(C)on2)c1,n,58,n,n,n,n,70,
O=[N+]([O-])c1ccc(NC(=S)N2CCc3ccccc3C2)cc1,n,58.0,n,n,n,n,65.3,
CCn1nc([N+](=O)[O-])c(C(C#N)c2nc3cc(C(F)(F)F)ccc3s2)c(Cl)c1=O (stereo not drawn),83.2,113.9,n,n,n,n,n,
Cc1nc(-c2ccc(F)cc2)c(CC(=O)N2CCN(S(=O)(=O)c3cccc([N+](=O)[O-])c3)CC2)s1,n,n,n,n,n,n,x,
Cn1cccc1C(=O)OCC(=O)NC(=O)c1ccc(Cl)cc1,n,n,n,n,n,n,x,
CSc1nc2ccc(NS(=O)(=O)c3cccc(Cl)c3Cl)cc2s1,n,60,n,n,n,n,64,
O=[N+]([O-])c1ccc(N2CCN(C(=S)Nc3cccc(F)c3)CC2)cc1,n,54.7,n,n,n,n,57.5,
CSc1nc(Oc2ccc3ccccc3c2)c2ccccc2n1,n,80,n,n,n,n,n,MPTP abs DR=9.4;MPTP cs DR=n
CC1(O)CC(c2ccc(Cl)cc2)=NN1C(=O)c1ccc([N+](=O)[O-])cc1 (stereo not drawn),n,73,n,n,n,n,81,
CCC1(c2ccccc2)NC(=O)N(CC(=O)Nc2ccc3c(C)cc(=O)oc3c2)C1=O (stereo not drawn),n,n,n,n,n,n,x,
